From ChEMBL document CHEMBL3758153, “Identification of novel cyclic lipopeptides from a positional scanning combinatorial library with enhanced antibacterial and antibiofilm activities” (Eur J Med Chem, 2016)
The source made the active and inactive calls. No cut-off for these calls is given here. Where a SMILES comes first, the peptide text is derived from it. Bridges are numbered along the chain shown (N, C = ends). [ ]: non-standard residue; d: D form. The star is where a group is joined. Dodecanoyl(12-guanidino) = N=C(N)NCCCCCCCCCCCC(=O)*; d(aThr) = C[C@@H](O)[C@@H](N)C(=O)O

Assays:
Acinetobacter baumannii [1] = test: Antibacterial activity against Acinetobacter baumannii USF-1403 at 100 ug/mL; assay type: functional, organism-based
Summary of the method: (§1)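 Broth microdilution per CLSI in undiluted Müller–Hinton broth. Compounds were dissolved in DMSO and diluted to a final 1% DMSO (v/v). Plates included medium-only and no-drug growth controls, plus methicillin, vancomycin, nisin, colistin and bacitracin. Triplicate runs.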

Staphylococcus aureus [2] = test: Antibacterial activity against methicillin-resistant Staphylococcus aureus CBD-635 at 5 ug/mL; assay type: functional, organism-based
Summary of the method: (§2)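 CLSI microbroth dilution in undiluted Müller–Hinton broth; peptides dissolved in DMSO and diluted in medium to 1% DMSO (v/v) final. Each agent tested at a fixed concentration against the ESKAPE clinical isolate. Controls: medium alone, inoculum without drug, and inoculum with methicillin, vancomycin, nisin, colistin or bacitracin. Run in triplicate.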

Staphylococcus aureus [3] = test: Antibacterial activity against methicillin-resistant Staphylococcus aureus CBD-635 at 100 ug/mL; assay type: functional, organism-based; summary of the method: as §2
Staphylococcus aureus [4] = test: Antibacterial activity against methicillin-resistant Staphylococcus aureus CBD-635 at 10 ug/mL; assay type: functional, organism-based; summary of the method: as §2
Staphylococcus aureus [5] = test: Antibacterial activity against methicillin-resistant Staphylococcus aureus CBD-635 at 50 ug/mL; assay type: functional, organism-based; summary of the method: as §2
Staphylococcus aureus [6] = test: Antibacterial activity against methicillin-resistant Staphylococcus aureus CBD-635 at 25 ug/mL; assay type: functional, organism-based; summary of the method: as §2
Staphylococcus aureus [7] = test: Ratio of MIC for methicillin-resistant Staphylococcus aureus CBD-635 after 8 serial passages to MIC for methicillin-resistant Staphylococcus aureus CBD-635 after 1st serial passage; assay type: functional
Summary of the method: (§3)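 Serial passage: exponential-phase cultures in MHB at about 10^6 CFU/mL final, started at ½ MIC of agent, incubated overnight at 37°C. An aliquot was moved each step to a 2-fold higher concentration, for 8 passages. MIC was determined at each step by broth microdilution. Vancomycin and ciprofloxacin were comparators. Three independent experiments.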

Pseudomonas aeruginosa [8] = test: Ratio of MIC for Pseudomonas aeruginosa USF-1423 after 8 serial passages to MIC for Pseudomonas aeruginosa USF-1423 after 1st serial passage; assay type: functional; summary of the method: as §3
Staphylococcus aureus [9] = test: Antibacterial activity against methicillin-resistant Staphylococcus aureus CBD-635 at 35 ug/mL; assay type: functional, organism-based; summary of the method: as §2
Pseudomonas aeruginosa [10] = test: Antibacterial activity against Pseudomonas aeruginosa PA14 assessed as eradication of mature biofilm formation at 4.8 uM after 24 hrs by Styo-9/propidium iodide staining based confocal laser scanning microscopy; assay type: functional, organism-based
Pseudomonas aeruginosa [11] = test: Antibacterial activity against Pseudomonas aeruginosa PA14 assessed as inhibition of biofilm formation at 4.8 uM after 3 days by Styo-9/propidium iodide staining based confocal laser scanning microscopy; assay type: functional, organism-based
Staphylococcus aureus [12] = test: Antibacterial activity against methicillin-resistant Staphylococcus aureus SAP0017 clinical isolate assessed as eradication of mature biofilm formation at 4.8 uM after 24 hrs by Styo-9/propidium iodide staining based confocal laser scanning microscopy; assay type: functional, organism-based
[13] = Hemolytic activity in human erythrocytes at 320 uM after 1 hr; assay type: ADME, cell-based; conditions: erythrocyte
Enterococcus faecium [14] = test: Antibacterial activity against vancomycin-resistant Enterococcus faecium USF-1449 at 50 ug/mL; assay type: functional, organism-based; summary of the method: as §2
Enterococcus faecium [15] = test: Antibacterial activity against vancomycin-resistant Enterococcus faecium USF-1449 at 100 ug/mL; assay type: functional, organism-based; summary of the method: as §2
Staphylococcus aureus [16] = test: Antibacterial activity against methicillin-resistant Staphylococcus aureus SAP0017 clinical isolate assessed as inhibition of biofilm formation at 4.8 uM after 3 days by Styo-9/propidium iodide staining based confocal laser scanning microscopy; assay type: functional, organism-based
Acinetobacter baumannii [17] = test: Antibacterial activity against Acinetobacter baumannii USF-1403 at 25 ug/mL; assay type: functional, organism-based; summary of the method: as §1
Acinetobacter baumannii [18] = test: Antibacterial activity against Acinetobacter baumannii USF-1403 at 50 ug/mL; assay type: functional, organism-based; summary of the method: as §1
Acinetobacter baumannii [19] = test: Antibacterial activity against Acinetobacter baumannii USF-1403 at 35 ug/mL; assay type: functional, organism-based; summary of the method: as §1
Klebsiella pneumoniae [20] = test: Antibacterial activity against carbapenem-resistant Klebsiella pneumoniae USF-1433 at 100 ug/mL; assay type: functional, organism-based; summary of the method: as §2
Klebsiella pneumoniae [21] = test: Antibacterial activity against carbapenem-resistant Klebsiella pneumoniae USF-1433 at 50 ug/mL; assay type: functional, organism-based; summary of the method: as §2
Enterococcus faecium [22] = test: Antibacterial activity against vancomycin-resistant Enterococcus faecium USF-1449 at 35 ug/mL; assay type: functional, organism-based; summary of the method: as §2
Pseudomonas aeruginosa [23] = test: Antibacterial activity against Pseudomonas aeruginosa USF-1423 at 25 ug/mL; assay type: functional, organism-based; summary of the method: as §1
Acinetobacter baumannii [24] = test: Antibacterial activity against Acinetobacter baumannii USF-1403 at 10 ug/mL; assay type: functional, organism-based; summary of the method: as §1
Enterobacter cloacae [25] = test: Antibacterial activity against carbapenem-resistant Enterobacter cloacae USF-1454 at 25 ug/mL; assay type: functional, organism-based; summary of the method: as §2
Pseudomonas aeruginosa [26] = test: Antibacterial activity against Pseudomonas aeruginosa USF-1423 at 50 ug/mL; assay type: functional, organism-based; summary of the method: as §1
Pseudomonas aeruginosa [27] = test: Antibacterial activity against Pseudomonas aeruginosa USF-1423 at 10 ug/mL; assay type: functional, organism-based; summary of the method: as §1
Pseudomonas aeruginosa [28] = test: Antibacterial activity against Pseudomonas aeruginosa USF-1423 at 100 ug/mL; assay type: functional, organism-based; summary of the method: as §1
Pseudomonas aeruginosa [29] = test: Antibacterial activity against Pseudomonas aeruginosa USF-1423 at 5 ug/mL; assay type: functional, organism-based; summary of the method: as §1
Enterococcus faecium [30] = test: Antibacterial activity against vancomycin-resistant Enterococcus faecium USF-1449 at 25 ug/mL; assay type: functional, organism-based; summary of the method: as §2
Acinetobacter baumannii [31] = test: Antibacterial activity against Acinetobacter baumannii USF-1403 at 5 ug/mL; assay type: functional, organism-based; summary of the method: as §1
Enterobacter cloacae [32] = test: Antibacterial activity against carbapenem-resistant Enterobacter cloacae USF-1454 at 50 ug/mL; assay type: functional, organism-based; summary of the method: as §2
Enterobacter cloacae [33] = test: Antibacterial activity against carbapenem-resistant Enterobacter cloacae USF-1454 at 100 ug/mL; assay type: functional, organism-based; summary of the method: as §2
Enterococcus faecium [34] = test: Antibacterial activity against vancomycin-resistant Enterococcus faecium USF-1449 at 10 ug/mL; assay type: functional, organism-based; summary of the method: as §2
[35] = Hemolytic activity in human erythrocytes at 155 uM after 1 hr; assay type: ADME, cell-based; conditions: erythrocyte
BJ = test: Cytotoxicity against human BJ cells assessed as reduction in cell viability at 150 uM after 48 to 72 hrs by Cell Titer-Glo Luminescent assay; assay type: cell-based
Summary of the method: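 BJ fibroblasts were seeded at 10,000 per well in EMEM with 10% FBS and incubated overnight at 37 °C, 5% CO2. Medium was then replaced with 2% FBS medium containing peptide (0.5–500 μM, final 1% DMSO). After 48 and 72 h, viability was read by CellTiter-Glo luminescence. Controls were 10 μM doxorubicin and 20% DMSO.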

Molecule	Activity (Acinetobacter baumannii [1])	Activity (Staphylococcus aureus [3])	Activity (Staphylococcus aureus [5])	Activity (Staphylococcus aureus [6])	Activity (Staphylococcus aureus [9])	Activity (Enterococcus faecium [14])	Activity (Enterococcus faecium [15])	other results
CN[C@@H](CC(C)C)C(=O)N[C@H]1C(=O)N[C@@H](CC(N)=O)C(=O)N[C@H]2C(=O)N[C@H]3C(=O)N[C@H](C(=O)N[C@@H](C(=O)O)c4cc(O)cc(O)c4-c4cc3ccc4O)[C@H](O)c3ccc(c(Cl)c3)Oc3cc2cc(c3O[C@H]2O[C@@H](CO)[C@H](O)[C@@H](O)[C@@H]2O[C@@H]2C[C@@](C)(N)[C@@H](O)[C@@H](C)O2)Oc2ccc(cc2Cl)[C@H]1O	Active	Active	Active	Active				Activity (Staphylococcus aureus [2]): Active; Activity (Staphylococcus aureus [4]): Active; Ratio (Staphylococcus aureus [7]): 64; Ratio (Pseudomonas aeruginosa [8]): 64
CC(C)C[C@@H]1NC(=O)[C@@H](Cc2c[nH]c3ccccc23)NC(=O)C(NC(=O)CCCCCCCCCCCNC(=N)N)CNC(=O)[C@@H](CCCNC(=N)N)NC(=O)[C@@H](CC(N)=O)NC(=O)[C@@H](Cc2c[nH]c3ccccc23)NC1=O (stereo partly drawn)		Active	Active	Active	Active			
CC(C)C[C@@H]1NC(=O)[C@@H](CC(C)C)NC(=O)C(NC(=O)CCCCCCCCCCCNC(=N)N)CNC(=O)[C@@H](CCCCN)NC(=O)[C@@H](CC(N)=O)NC(=O)[C@@H](Cc2ccccc2)NC1=O (stereo partly drawn)		Active	Active		Active			
O=C(O)c1cn(C2CC2)c2cc(N3CCNCC3)c(F)cc2c1=O [CIPROFLOXACIN]								Ratio (Staphylococcus aureus [7]): 64; Ratio (Pseudomonas aeruginosa [8]): 64
CC(C)[C@@H]1NC(=O)[C@@H](C(C)C)NC(=O)C(NC(=O)CCCCCCCCCCCNC(=N)N)CNC(=O)[C@@H](C)NC(=O)[C@@H](CC(N)=O)NC(=O)[C@@H]([C@@H](C)O)NC1=O (stereo partly drawn)	Active	Active		Active		Active	Active	inhibition (Pseudomonas aeruginosa [10]): inactive; inhibition (Pseudomonas aeruginosa [11]): Active; inhibition (Staphylococcus aureus [12]): inactive; Activity [13]: Non-toxic; inhibition (Staphylococcus aureus [16]): Active
CC[C@@H](C)[C@H]1NC(=O)[C@H](Cc2ccccc2)NC(=O)[C@@H](CC(C)C)NC(=O)C(NC(=O)CCCCCCCCCCCNC(=N)N)CNC(=O)[C@@H](CCCCN)NC(=O)[C@@H](CC(N)=O)NC1=O (stereo partly drawn)		Active	Active		Active			
CC[C@@H](C)[C@H]1NC(=O)[C@H](CC(C)C)NC(=O)[C@@H](CCCCN)NC(=O)C(NC(=O)CCCCCCCCCCCNC(=N)N)CNC(=O)[C@@H](CCCCN)NC(=O)[C@@H](CC(N)=O)NC1=O (stereo partly drawn)	Active					Active	Active	Activity (Acinetobacter baumannii [17]): Active; Activity (Acinetobacter baumannii [18]): Active; Activity (Acinetobacter baumannii [19]): Active
CC(C)C[C@@H]1NC(=O)[C@@H](CC(C)C)NC(=O)C(NC(=O)CCCCCCCCCCCNC(=N)N)CNC(=O)[C@@H](CCCNC(=N)N)NC(=O)[C@@H](CC(N)=O)NC(=O)[C@@H](CCCCN)NC1=O (stereo partly drawn)	Active	Active	Active		Active	Active	Active	Activity (Acinetobacter baumannii [17]): Active; Activity (Klebsiella pneumoniae [20]): Active; Activity (Acinetobacter baumannii [18]): Active; Activity (Klebsiella pneumoniae [21]): Active; Activity (Enterococcus faecium [22]): Active; Activity (Acinetobacter baumannii [19]): Active
CC(C)C[C@@H]1NC(=O)[C@@H](CC(C)C)NC(=O)C(NC(=O)CCCCCCCCCCCNC(=N)N)CNC(=O)[C@@H](CCCNC(=N)N)NC(=O)[C@@H](CC(N)=O)NC(=O)[C@@H](Cc2ccccc2)NC1=O (stereo partly drawn)		Active	Active					
COLISTIN	Active	Active				Active	Active	Activity (Pseudomonas aeruginosa [23]): Active; Activity (Acinetobacter baumannii [24]): Active; Activity (Enterobacter cloacae [25]): Active; Activity (Pseudomonas aeruginosa [26]): Active; Activity (Acinetobacter baumannii [17]): Active; Activity (Pseudomonas aeruginosa [27]): Active; Activity (Klebsiella pneumoniae [20]): Active; Activity (Acinetobacter baumannii [18]): Active; Activity (Pseudomonas aeruginosa [28]): Active; Activity (Pseudomonas aeruginosa [29]): Active; Activity (Enterococcus faecium [30]): Active; Activity (Acinetobacter baumannii [31]): Active; Activity (Enterobacter cloacae [32]): Active; Activity (Enterobacter cloacae [33]): Active; Activity (Enterococcus faecium [34]): Active
CC[C@@H](C)[C@H]1NC(=O)[C@H](Cc2ccccc2)NC(=O)[C@@H](CC(C)C)NC(=O)C(NC(=O)CCCCCCCCCCCNC(=N)N)CNC(=O)[C@@H](CCCNC(=N)N)NC(=O)[C@@H](CC(N)=O)NC1=O (stereo partly drawn)		Active	Active		Active			
C[C@@H](O)[C@H]1NC(=O)[C@@H](CC(N)=O)NC(=O)[C@@H](CCCNC(=N)N)NC(=O)[C@H](Cc2c[nH]c3ccccc23)NC(=O)[C@@H](Cc2c[nH]c3ccccc23)NC(=O)C(NC(=O)CCCCCCCCCCCNC(=N)N)CNC1=O (stereo partly drawn)		Active	Active		Active			
CC(C)[C@@H]1NC(=O)[C@@H](C(C)C)NC(=O)[C@@H](NC(=O)CCCCCCCCCCCNC(=N)N)[C@@H](C)OC(=O)[C@@H](C)NC(=O)[C@@H](CC(N)=O)NC(=O)[C@@H]([C@@H](C)O)NC1=O ({Dodecanoyl(12-guanidino)}-T[dV]V[d(aThr)][dN][dA]; ester 1-C)	Active	Active	Active	Active		Active		Activity (Pseudomonas aeruginosa [10]): Active; Activity (Staphylococcus aureus [4]): Active; inhibition (Pseudomonas aeruginosa [11]): Active; Activity (Staphylococcus aureus [12]): Active; Activity [35]: Toxic; Activity (Enterococcus faecium [30]): Active; Activity (BJ): Toxic; inhibition (Staphylococcus aureus [16]): Active
